# Reference: publication PMC5362249 (Biochemical pharmacology, 2016)
# How the values were obtained:
# [1] = target: glucocorticoid receptor (GR); settings: agonist; approximate; cited from earlier work
# NRs for estrogen = settings: cited from earlier work
# [2] = test system: NRs for mineralocorticoids; settings: cited from earlier work
# P-gp (Abcb1a) = experiment: Real-time RT-PCR of transporter mRNA in mouse tissues after exogenous hormones; type: in vivo; settings: uterus and endocervix; Gapdh-normalized
# In short: (§1)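 Tissues were taken from naturally cycling mice at estrus or diestrus (vaginal cytology staging) and from PMSG- or Depo-Provera-synchronized mice, 3–5 mice each. Real-time RT-PCR transporter mRNA was normalized to Gapdh by the 2−ΔCt method; Student's t-test between stages.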
# P-gp (Abcb1b) = experiment: as above; type: in vivo; settings: uterus and ectocervix; Gapdh-normalized
# In short: as §1
# Bcrp (Abcg2) = experiment: as above; type: in vivo; settings: uterus; Gapdh-normalized
# In short: as §1
# Mrp4 (Abcc4) = experiment: as above; type: in vivo; settings: uterus, endocervix, and colorectum; Gapdh-normalized
# In short: as §1
# P-gp (Abcb1a/1b) protein = type: in vivo, mouse; settings: endocervix, ectocervix, vagina
# In short: (§2)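 Tissues came from natural estrus and diestrus mice (staged by vaginal cytology) and synchronized mice (estrus 24 h after PMSG; diestrus 7 days after first Depo-Provera), at least 3 mice each. Primary antibody dilutions: P-gp 1:15, Bcrp 1:25, Mrp4 1:15, overnight at 4 °C. Then biotinylated secondary (1:200, 30 min RT), ABC 30 min, AEC, hematoxylin. Non-immune IgG as negative control.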
# Bcrp protein = type: in vivo, mouse; settings: compared to the natural estrous stages
# In short: as §2
# Mrp4 protein = type: in vivo, mouse; settings: endocervix, ectocervix, and vagina; vs natural estrous cycle
# In short: as §2
# Mrp4 [3] = target: T1, Mrp4 (Mus musculus, UniProt E9Q236); experiment: Effect of MK571 on tissue distribution of vaginally administered TFV; type: in vivo
# T1 sequence (E9Q236 1-1325): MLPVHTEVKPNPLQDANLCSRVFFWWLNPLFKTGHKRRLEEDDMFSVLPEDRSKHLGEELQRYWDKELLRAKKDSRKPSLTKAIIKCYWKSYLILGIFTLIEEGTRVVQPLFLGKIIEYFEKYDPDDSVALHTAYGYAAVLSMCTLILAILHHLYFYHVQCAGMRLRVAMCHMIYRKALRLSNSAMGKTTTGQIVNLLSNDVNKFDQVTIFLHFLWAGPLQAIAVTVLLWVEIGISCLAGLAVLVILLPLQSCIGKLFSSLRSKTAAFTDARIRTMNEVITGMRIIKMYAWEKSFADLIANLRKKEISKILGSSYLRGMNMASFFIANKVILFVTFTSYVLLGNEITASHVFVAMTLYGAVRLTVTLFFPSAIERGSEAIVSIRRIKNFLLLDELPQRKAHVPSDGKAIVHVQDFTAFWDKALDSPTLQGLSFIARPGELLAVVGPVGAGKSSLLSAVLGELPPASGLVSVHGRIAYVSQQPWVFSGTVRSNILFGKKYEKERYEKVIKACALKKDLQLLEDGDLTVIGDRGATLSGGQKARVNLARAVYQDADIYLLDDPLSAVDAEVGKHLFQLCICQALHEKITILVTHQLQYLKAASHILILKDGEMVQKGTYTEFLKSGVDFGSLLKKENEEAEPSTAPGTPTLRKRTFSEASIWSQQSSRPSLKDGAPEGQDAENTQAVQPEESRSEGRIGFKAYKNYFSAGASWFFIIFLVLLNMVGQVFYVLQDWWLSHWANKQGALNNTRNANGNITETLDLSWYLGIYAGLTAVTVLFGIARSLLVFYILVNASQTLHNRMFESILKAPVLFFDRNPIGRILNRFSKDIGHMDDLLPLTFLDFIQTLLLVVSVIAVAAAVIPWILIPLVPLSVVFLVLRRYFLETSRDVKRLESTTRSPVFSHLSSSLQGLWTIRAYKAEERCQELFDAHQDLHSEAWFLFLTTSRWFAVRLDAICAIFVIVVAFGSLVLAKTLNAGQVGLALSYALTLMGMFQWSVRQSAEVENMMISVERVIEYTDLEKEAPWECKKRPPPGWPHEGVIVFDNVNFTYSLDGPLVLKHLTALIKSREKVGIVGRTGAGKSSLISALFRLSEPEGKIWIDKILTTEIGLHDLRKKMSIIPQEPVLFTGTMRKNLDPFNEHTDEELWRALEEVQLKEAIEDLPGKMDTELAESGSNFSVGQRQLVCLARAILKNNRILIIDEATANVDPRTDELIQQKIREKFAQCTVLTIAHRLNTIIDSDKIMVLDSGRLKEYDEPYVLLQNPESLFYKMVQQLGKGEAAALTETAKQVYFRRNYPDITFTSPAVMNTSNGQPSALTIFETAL
# In short: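 Synchronized mice got IP saline or MK571 (100 μL, 7.5 mg/mL), then 20 μL vaginal gel 30 min later. Gel: 2.7% universal placebo (pH 4.4) with 3H-TFV plus unlabelled TFV, ±MK571. Ketamine/xylazine IP 5 min before gel. At 0.5 and 1 h: CVL (8 × 25 μL saline), plasma, tissues. Scintillation counting; total TFV from labelled:unlabelled ratio. 7–13 mice per point; ANOVA.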
# Mrp4 [4] = target: T1, Mrp4; experiment: Effect of MK571 on tissue distribution of IP-administered TFV; type: in vivo
# In short: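 Synchronized mice received 100 μL saline or saline containing 7.5 mg/mL MK571 IP. 15 min later they received 100 μL 3H-TFV in saline IP (0.94 × 10−5 mmol/mL, 125 μCi/mL). At 1.5 h: CVL (3 × 20 μL saline), plasma and tissues. Samples were dissolved in Solvable overnight at 50 °C, decolorized with H2O2 (50 °C, 1 h), then counted by scintillation. Two groups compared by t-test.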
# [5] = In vitro release of TFV from gels, Franz cell apparatus; type: physicochemical
# In short: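 Gels containing TFV, with or without MK571, were placed in the donor chamber of a Franz cell with PBS in the acceptor chamber. Acceptor TFV concentration over time gave cumulative release (30 and 60 min) and Papp. Three gels per group, mean ± SD.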
# [6] = MK571 incorporated into TFV gel vs control, 0.5 h post gel
# [7] = MK571 incorporated into TFV gel vs control, 1.0 h
compound,measurement,setting,value
"CC(=O)O[C@]1(C(C)=O)CC[C@H]2[C@@H]3C[C@H](C)C4=CC(=O)CC[C@]4(C)[C@H]3CC[C@@]21C [MPA, medroxyprogesterone acetate]",EC50,[1],~10 nM
same,binding to nuclear receptor,NRs for estrogen,does not bind significantly
same,binding to nuclear receptor,[2],does not bind significantly
"PMSG: exogenous hormone known to stimulate estrogen levels, used to synchronize mice into estrus",Abcb1a mRNA level compared to either stage of the natural cycle,P-gp (Abcb1a),significantly altered
same,Abcb1b mRNA level compared to either stage of the natural cycle,P-gp (Abcb1b),significantly altered
same,Bcrp mRNA level compared to either stage of the natural cycle,Bcrp (Abcg2),significantly altered
same,Mrp4 mRNA level compared to either stage of the natural cycle,Mrp4 (Abcc4),significantly altered
same,P-gp protein abundance or localization compared to natural estrous cycle,P-gp (Abcb1a/1b) protein,did not exert an obvious effect
same,Bcrp protein density in vaginal epithelium,Bcrp protein,appeared to decrease
same,epithelial and stromal abundance of Mrp4 protein,Mrp4 protein,decreased
CN(C)C(=O)CCSC(SCCC(=O)O)c1cccc(/C=C/c2ccc3ccc(Cl)cc3n2)c1 (stereo not drawn) [MK571],"TFV concentrations in plasma, uterus, and colorectum",Mrp4 [3]; MK571 IP solution 30 min before vaginal TFV gel vs TFV gel only,only slightly increased or remained unchanged
same,TFV concentration in CVL and endocervix,Mrp4 [3]; [6],remained unchanged
same,TFV concentration in mouse vaginal tissue,Mrp4 [3]; [6],significantly higher
same,"TFV concentration in plasma, uterus, ectocervix, and colorectum",Mrp4 [3]; [6],"slightly, but not significantly, increased"
same,TFV CVL concentration,Mrp4 [3]; [7],significantly decreased
same,TFV concentration in plasma and uterus,Mrp4 [3]; [7],remained unchanged
same,TFV concentration in the colorectum,Mrp4 [3]; [7],significantly increased
same,"decrease in TFV concentration in endocervix, ectocervix, and vagina",Mrp4 [3]; [7],not statistically significant
same,TFV concentration in CVL and vagina,"Mrp4 [4]; MK571 IP 15 min before IP TFV, 1.5 h post-TFV, p = 0.04",increased
same,TFV colorectum/plasma ratio,"Mrp4 [4]; MK571 IP co-administration, IP TFV, 1.5 h, p = 0.006",significantly increased
same,TFV vagina/plasma ratio,"Mrp4 [4]; MK571 IP co-administration, IP TFV, 1.5 h, p = 0.03",significantly increased
same,"permeability coefficient Papp of TFV, gel with vs without MK571","[5]; Franz cell apparatus, acceptor chamber",almost identical
same,impact of MK571 incorporation into the gel on in vitro release profile of TFV,"[5]; vs gel containing TFV alone, Franz cell, PBS acceptor",did not have any impact
"C[C@H](Cn1cnc2c(N)ncnc21)OCP(=O)(O)O [TFV, tenofovir]",TFV distribution compared to its plasma concentration,"Mrp4 [4]; after IP administration, 1.5 h",preferentially distributed into cervicovaginal tissues and fluid
